Screens deposited in PubChem by several laboratories.
An excerpt weighted towards active compounds, which were near 2.9% of everything screened.
HSP90 refold inh: blocks HSP90-mediated luciferase refolding in reticulocyte lysate; Rabbit reticulocyte lysate, luciferase refolding luminescence, 3 h; inhibition, % at 5.6 µM; 290,000 tested, 0.91% active; AID 1789;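 active = inhibition above the screen-wide mean plus 3 SD, computed separately per campaign, cut at about 16% in these data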;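 also: 0% = DMSO wells and 100% = 60 µM geldanamycin wells; inhibitors lower the luminescence because luciferase stays unfolded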
SENP6 inh: inhibitors of human SENP6 protease; Q9GZR1; Recombinant SENP6 catalytic domain, aminoluciferin luminescence; inhibition, % at 10 µM; 330,000 tested, 1.8% active; AID 2599;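 active = inhibition above about 50% at the single tested dose, limit read from the data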;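 also: plate controls were DMSO wells with enzyme for no effect and DMSO wells lacking enzyme for full effect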
Target sequence (Q9GZR1 628-1112 limits assumed): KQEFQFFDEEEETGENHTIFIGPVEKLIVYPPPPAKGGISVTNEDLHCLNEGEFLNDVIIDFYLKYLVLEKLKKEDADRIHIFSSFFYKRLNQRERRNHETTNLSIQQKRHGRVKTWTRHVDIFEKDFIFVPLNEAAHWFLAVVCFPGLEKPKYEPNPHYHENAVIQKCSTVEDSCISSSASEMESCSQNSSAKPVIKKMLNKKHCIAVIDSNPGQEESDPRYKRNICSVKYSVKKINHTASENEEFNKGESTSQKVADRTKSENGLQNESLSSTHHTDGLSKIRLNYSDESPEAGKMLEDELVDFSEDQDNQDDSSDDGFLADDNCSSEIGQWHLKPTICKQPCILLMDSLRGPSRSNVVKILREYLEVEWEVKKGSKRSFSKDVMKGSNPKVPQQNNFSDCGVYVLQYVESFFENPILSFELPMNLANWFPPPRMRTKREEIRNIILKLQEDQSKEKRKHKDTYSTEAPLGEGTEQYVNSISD
SENP8 block-1: inhibitors of human SENP8 protease. inhibition, % at 10 µM. purified SENP8, Z-RLRGG-aminoluciferin cleavage, luminescence. Q96LD8. AID 2540. 330,000 tested, 1.2% active; in the data active = inhibition above about 50%
SENP1 FRET inh: inhibitors of human SENP1 SUMO protease catalytic domain | recombinant SENP1 catalytic domain, CyPet-SUMO1-YPet FRET cleavage | inhibition, % at 10 µM | 360,000 tested, 0.21% active | Q9P0U3;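 active = inhibition at least 30% at 10 µM, raw YFP signal under a set limit, fluorescence ratio 0.5 to 1.5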;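 also: 0% = enzyme with DMSO and 100% = no enzyme wells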
Target sequence (Q9P0U3 419-644 limits assumed): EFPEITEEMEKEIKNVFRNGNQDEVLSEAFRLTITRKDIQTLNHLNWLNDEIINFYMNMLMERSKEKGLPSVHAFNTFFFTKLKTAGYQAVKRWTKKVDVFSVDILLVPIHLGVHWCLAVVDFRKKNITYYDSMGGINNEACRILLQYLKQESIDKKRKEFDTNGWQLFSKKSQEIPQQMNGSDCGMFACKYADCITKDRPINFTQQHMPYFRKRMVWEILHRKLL
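Assay system: hSENP1 catalytic domain, recombinant. Amount: SENP1 enzyme, 20 pM final. Schedule: 50 min reaction, RT, dark. Technique: FRET, CFP and YFP emission. Control set: no-enzyme wells low, DMSO-plus-enzyme wells high control.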
SENP8 block-2: SENP8 (human) protease inhibition; Q96LD8; recombinant SENP8, Nedd8 substrate fluorescence; inhibition, % at 20 µM; 360,000 tested, 0.64% active; in the data active = inhibition mostly above about 40%, no sharp cut-off; inactive = mostly below about 27%
SENP7 block: SENP7 protease inhibition; Q9BQF6; recombinant SENP7, Z-RLRGG-aminoluciferin luminescence, 40 min; inhibition, % at 5 µM; 330,000 tested, 1.5% active;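 active = inhibition above about 50% at the single test dose, limit read from the data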;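 also: plate controls were DMSO with enzyme for no effect and no enzyme buffer wells for full effect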
SENP8 conf: confirmation of human SENP8 protease inhibitors; shares compounds with SENP7 block; 6,200 tested, 40% active; inhibition, % at 12.5 µM; AID 488912; Recombinant SENP8, Z-RLRGG-aminoluciferin luminescence, 60 min;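 active = mean inhibition across replicates above about 50%, limit read from the data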
SENP6 confirm: human SENP6 inhibition, confirmed; recombinant SENP6, Z-RLRGG-aminoluciferin luminescence; AID 488915; inhibition, % at 12.5 µM; 6,200 tested, 58% active; shares compounds with SENP7 block
SENP7 confirm: human SENP7 inhibition, confirmed | recombinant SENP7, Z-RLRGG-aminoluciferin luminescence, 40 min | AID 488917 | inhibition, % at 12.5 µM | 6,200 tested, 69% active | shares compounds with SENP7 block
Casp3 SENP sel: selectivity test for SENP inhibitors: human caspase-3 inhibition; purified caspase-3, Z-DEVD-aminoluciferin luminescence, 60 min; 6,200 tested, 60% active; inhibition, % at 12.5 µM; shares compounds with SENP7 block;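 active = mean inhibition above about 50%, limit read from the data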;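 also: plate controls were enzyme with DMSO for no effect and wells without caspase-3 for full effect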
SENP luc ctr: luminescence interference (SENP counter-screen) | shares compounds with SENP7 block | Pre-incubated SENP8/Z-RLRGG-aminoluciferin, luciferase luminescence interference | inhibition, % at 12.5 µM | 6,200 tested, 39% active | AID 488919;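 active = mean inhibition above about 50% when retested at one dose, limit read from the data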;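 also: plate controls were DMSO wells with completed reaction for no effect and substrate without enzyme for full effect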
* = called active by the depositor; x = no result given.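 The calls were made as follows, unless noted: active = mean inhibition above about 50% in the one-dose retest (limit read from the data); inactive = the rest.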

SMILES	HSP90 refold inh	SENP6 inh	SENP8 block-1	SENP1 FRET inh	SENP8 block-2	SENP7 block	SENP8 conf	SENP6 confirm	SENP7 confirm	Casp3 SENP sel	SENP luc ctr
CCOC(=O)Cc1csc(NC(=O)c2ccc(C)c(S(=O)(=O)N3CCOCC3)c2)n1	x	-11.5	-11.4	1.4	-10.6	-2.9	x	x	x	x	x
CC1CCCN(C(=O)c2ccc(-c3ccccc3Cl)o2)C1 (centres undefined)	x	50.3*	21.4	-0.2	7.8	16.3	32.1	28.8	58.6*	26.0	16.5
CCc1ccccc1NC(=O)CN(C)C(=O)COC(=O)c1ccccc1Cl	x	0.4	3.1	0.4	12.5	-1.0	x	x	x	x	x
CC(=O)Nc1cccc(C(=O)OCC(=O)c2ccccc2Cl)c1	-2.8	-3.1	46.7	2.3	13.2	61.4*	72.2*	38.8	89.2*	69.9*	73.6*
O=C(O)C1C2C=CC(C2)C1C(=O)Nc1ccc2c(c1)OCCO2 (centres undefined)	2.3	-1.7	-0.9	-0.7	13.6	3.0	x	x	x	x	x
OCCC1CN(CC2CC2)CCN1Cc1ccc(F)c(F)c1 (centres undefined)	-4.9	7.7	3.7	2.6	14.1	1.8	x	x	x	x	x
COc1ccc(/C=C2\CCc3ccccc3C2=O)cc1OC	-22.4	52.3*	33.0	-13.2	1.4	25.2	69.0*	62.5*	61.9*	27.1	41.9
Cc1nn(C)cc1/C=C/C(=O)c1ccc(O)cc1	-3.2	53.0*	30.6	4.3	-3.8	-3.7	-9.5	-16.2	-13.4	3.6	38.1
Cc1ccsc1/C=C/c1ccc2cccc(O)c2n1	1.8	94.2*	85.8*	-17.8	-40.8	90.7*	94.6*	97.0*	100.8*	90.9*	84.3*
Cc1cccc2c1OCC/C2=N\NC(=O)COc1ccccc1Cl	-6.8	-40.9	-33.4	0.5	-215.7	72.6*	8.5	6.5	3.4	-3.3	-8.3
COc1ccc2oc(=O)c(C(=O)N3CCN(C(=O)c4ccco4)CC3)cc2c1	-3.4	-11.5	-9.3	-17.5	-314.2	-6.7	x	x	x	x	x
COC(=O)c1cc(S(=O)(=O)N(Cc2ccccc2)C(C)(C)C)c[nH]1	0.6	1.9	-1.6	1.7	-2.1	-10.9	x	x	x	x	x
O=C(NCC1CC1)c1cc(-c2ccccc2)nn1CC1CC(c2cccc([N+](=O)[O-])c2)=NO1 (centres undefined)	x	-12.3	-6.1	1.4	25.7	-6.1	x	x	x	x	x
O=C1C(C2=C(O)c3ccccc3C2=O)=Nc2ccccc21	-0.2	89.3*	79.0*	22.7	60.4*	16.8	14.3	95.1*	99.5*	59.6*	20.2
O=C(Nc1cccc2nsnc12)c1ccc2c(c1)OCCO2	-0.3	77.2*	66.0*	-25.4	-273.3	-20.0	11.1	83.0*	97.7*	88.0*	27.2
Cc1nn(-c2cccc(Cl)c2)nc1C(=O)O	0.8	6.1	1.7	1.4	15.9	4.2	x	x	x	x	x
CN1C(=O)/C(=C/c2ccc(C(=O)Nc3ccc(O)cc3C(=O)O)cc2)SC1=S	-5.7	92.7*	95.9*	5.3	25.7	60.0*	61.7*	96.6*	70.0*	98.3*	29.0
Cn1c(-c2nnn(-c3ccc(F)cc3)n2)cc2ccccc21	6.5	52.4*	39.1	x	x	11.3	17.3	9.7	13.2	7.8	-4.5
COc1ccc(-c2cn3c(C)c(C(=O)N4CCCc5ccccc54)sc3n2)cc1	6.5	-3.8	1.6	-0.2	24.5	-4.6	x	x	x	x	x
CC(=O)c1cccc(-c2ccnc3c2CC(C(=O)NCc2ccncc2)O3)c1 (centres undefined)	x	x	x	1.3	5.8	x	x	x	x	x	x
C=CCN1C=C2C(=O)C(C)(OC(=O)c3cnc4ccccc4n3)C(=O)C=C2C=C1/C=C/COC (centres undefined)	x	10.1	6.7	-33.6	-19.3	2.4	x	x	x	x	x
O=C(COC(=O)c1ccc([N+](=O)[O-])s1)NCc1ccccc1	1.9	72.7*	62.1*	1.5	12.1	47.7	58.5*	72.5*	20.8	-1.3	-8.4
N/C(=N\OC(=O)c1ccc(Cl)cc1)c1cccnc1	0.2	72.0*	35.7	6.6	24.5	67.3*	62.3*	59.0*	85.5*	82.7*	65.9*
COCCCNC(=O)CN(c1ccc(F)cc1)S(=O)(=O)c1ccc2c(c1)OCCO2	-4.8	-1.5	5.2	1.1	2.2	2.4	x	x	x	x	x
O=C(COC(=O)COc1ccccc1)Nc1ncc([N+](=O)[O-])s1	x	90.6*	88.0*	-11.4	12.7	76.1*	90.4*	89.3*	98.9*	91.7*	90.1*
SMILES	HSP90 refold inh	SENP6 inh	SENP8 block-1	SENP1 FRET inh	SENP8 block-2	SENP7 block	SENP8 conf	SENP6 confirm	SENP7 confirm	Casp3 SENP sel	SENP luc ctr
COc1ccc(S(=O)(=O)N2CCOCC2)cc1NC(=O)c1ccc(=O)[nH]c1	x	-9.4	1.1	-1.0	-0.1	-3.2	x	x	x	x	x
Cc1ncc(C[n+]2csc(CCOC(=O)CC3C4CC5CC(C4)CC3C5)c2C)c(N)n1 (centres undefined)	-1.3	-13.0	-3.5	0.8	16.5	-11.2	x	x	x	x	x
CCN(CC)C(=O)Cn1cc([N+](=O)[O-])cc1[N+](=O)[O-]	x	x	x	0.6	6.8	x	x	x	x	x	x
CN(C)C(/C=C/Nc1ccc(F)cc1)=C(C#N)C#N	-1.4	-2.3	5.1	0.4	7.1	-3.2	x	x	x	x	x
COc1ccc(C)cc1NC(=O)c1cc2c(s1)CCC2	0.5	7.5	3.4	2.1	-0.2	5.8	x	x	x	x	x
O=C(Nc1cccnc1)c1ccc(Oc2ccccc2)cc1	-1.4	90.4*	78.3*	1.7	31.1	89.0*	85.0*	87.6*	98.4*	85.2*	70.2*
C(=C\c1ccccc1)/C=N/Nc1nc2ccccc2s1	-2.3	51.2*	44.0	-13.9	-165.9	32.2	32.4	42.6	42.4	11.3	41.1
O=C(c1ccccc1)c1nnc(-c2ccccc2F)o1	-1.7	85.3*	90.2*	-0.3	37.4	96.5*	78.6*	95.5*	98.9*	89.7*	31.0
COc1cc(C=C(c2nc3ccccc3s2)c2nc3ccccc3s2)cc(OC)c1O	1.2	13.0	1.0	-26.5	-137.7	3.4	x	x	x	x	x
Cc1ccc(SC2=C(Sc3ccc(C)cc3)C(=O)c3ccccc3C2=O)cc1	7.3	62.1*	39.8	-9.0	-92.9	12.3	9.9	10.7	15.6	11.2	5.4
COc1ccc(C(=O)O/N=C(\N)c2ccc(OC)c(OC)c2)cc1	3.7	64.0*	22.9	1.3	7.0	81.3*	26.6	16.9	61.2*	41.7	11.3
